Test results as given in ChEMBL document CHEMBL1141112, “Synthesis and antiinflammatory activity of coumarin derivatives” (J Med Chem, 2005).
Calls of active or inactive are those of the source. No cut-off for these calls is given here.

Assays:
[1] = system: Rattus norvegicus; assay: Onset of arthritis measured as arthritic score at i.p. dose of 0.001 m mol/kg in rats injected intradermally with Freund's adjuvant after 22 days; type: functional
Method in brief: (§1)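 Fischer 344 rats, five per group, given Freund's adjuvant (0.6 mg desiccated Mycobacterium butyricum in 0.1 mL liquid paraffin) intradermally at tail base. Compound given ip at 0.001 mmol/kg from day 0, every other day for 24 days; absolute controls got vehicle only. Score: one point per inflamed wrist/ankle plus one per involved phalangeal joint, max five per limb, every 2 days from day 14. Run in duplicate.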

[2] = system: Rattus norvegicus; assay: Onset of arthritis measured as arthritic score at i.p. dose of 0.001 m mol/kg in rats injected intradermally with Freund's adjuvant after 24 days; type: functional; method in brief: as §1
[3] = system: Rattus norvegicus; assay: Percent change in body weight of (FA) adjuvant induced rats at i.p. dose of 0.001 m mol/kg after 24 days; type: functional
[4] = Superoxide radical scavenging activity at 1 mM upon incubation for 2 min at RT in pH 7.4 with PMS, NADH and NBT by nitroblue tetrazolium method; no action
[5] = system: Rattus norvegicus; assay: Onset of arthritis measured as arthritic score at i.p. dose of 0.001 m mol/kg in rats injected intradermally with Freund's adjuvant after 0 days; type: functional; method in brief: as §1
[6] = system: Rattus norvegicus; assay: Onset of arthritis measured as arthritic score at i.p. dose of 0.001 m mol/kg in rats injected intradermally with Freund's adjuvant after 2 days; type: functional; method in brief: as §1
[7] = system: Rattus norvegicus; assay: Onset of arthritis measured as arthritic score at i.p. dose of 0.001 m mol/kg in rats injected intradermally with Freund's adjuvant after 4 days; type: functional; method in brief: as §1
[8] = system: Rattus norvegicus; assay: Onset of arthritis measured as arthritic score at i.p. dose of 0.001 m mol/kg in rats injected intradermally with Freund's adjuvant after 6 days; type: functional; method in brief: as §1
[9] = system: Rattus norvegicus; assay: Onset of arthritis measured as arthritic score at i.p. dose of 0.001 m mol/kg in rats injected intradermally with Freund's adjuvant after 8 days; type: functional; method in brief: as §1
[10] = system: Rattus norvegicus; assay: Onset of arthritis measured as arthritic score at i.p. dose of 0.001 m mol/kg in rats injected intradermally with Freund's adjuvant after 10 days; type: functional; method in brief: as §1
[11] = system: Rattus norvegicus; assay: Onset of arthritis measured as arthritic score at i.p. dose of 0.001 m mol/kg in rats injected intradermally with Freund's adjuvant after 12 days; type: functional; method in brief: as §1
[12] = system: Rattus norvegicus; assay: Onset of arthritis measured as arthritic score at i.p. dose of 0.001 m mol/kg in rats injected intradermally with Freund's adjuvant after 14 days; type: functional; method in brief: as §1
[13] = system: Rattus norvegicus; assay: Onset of arthritis measured as arthritic score at i.p. dose of 0.001 m mol/kg in rats injected intradermally with Freund's adjuvant after 16 days; type: functional; method in brief: as §1
[14] = system: Rattus norvegicus; assay: Onset of arthritis measured as arthritic score at i.p. dose of 0.001 m mol/kg in rats injected intradermally with Freund's adjuvant after 18 days; type: functional; method in brief: as §1
[15] = system: Rattus norvegicus; assay: Onset of arthritis measured as arthritic score at i.p. dose of 0.001 m mol/kg in rats injected intradermally with Freund's adjuvant after 20 days; type: functional; method in brief: as §1
[16] = molecular target: T1, Seed linoleate 13S-lipoxygenase-1 (Glycine max, UniProt P08170); assay: Inhibitory concentration against soybean lipoxygenase upon incubation with sodium linoleate (0.1 mM) at RT
T1 sequence (P08170 whole entry): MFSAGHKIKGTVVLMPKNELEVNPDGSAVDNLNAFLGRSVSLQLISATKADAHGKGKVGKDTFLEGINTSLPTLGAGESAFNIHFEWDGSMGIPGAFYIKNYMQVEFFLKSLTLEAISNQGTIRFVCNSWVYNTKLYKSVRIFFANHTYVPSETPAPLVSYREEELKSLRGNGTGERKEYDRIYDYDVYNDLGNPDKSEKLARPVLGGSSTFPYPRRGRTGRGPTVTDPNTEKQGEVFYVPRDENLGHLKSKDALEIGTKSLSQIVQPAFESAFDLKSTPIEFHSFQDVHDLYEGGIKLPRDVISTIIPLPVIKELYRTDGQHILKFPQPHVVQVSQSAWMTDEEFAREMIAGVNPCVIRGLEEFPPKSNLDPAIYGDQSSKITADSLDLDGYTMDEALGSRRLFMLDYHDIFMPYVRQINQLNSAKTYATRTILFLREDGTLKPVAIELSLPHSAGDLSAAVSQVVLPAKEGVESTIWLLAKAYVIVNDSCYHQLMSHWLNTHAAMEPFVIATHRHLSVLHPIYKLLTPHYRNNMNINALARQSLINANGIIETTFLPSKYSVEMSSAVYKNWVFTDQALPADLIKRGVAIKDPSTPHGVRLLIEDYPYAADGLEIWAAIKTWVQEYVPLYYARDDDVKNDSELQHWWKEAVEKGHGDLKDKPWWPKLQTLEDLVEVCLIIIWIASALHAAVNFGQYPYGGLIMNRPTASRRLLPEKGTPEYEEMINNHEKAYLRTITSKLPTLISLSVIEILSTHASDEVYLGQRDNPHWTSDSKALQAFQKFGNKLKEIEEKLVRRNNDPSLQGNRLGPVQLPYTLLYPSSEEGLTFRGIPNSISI
Method in brief: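 Soybean lipoxygenase (0.2 mL enzyme solution, 1/3 ×10^4 w/v in saline) incubated at room temperature with test compounds in ethanol and sodium linoleate 0.1 mM as substrate. Conversion to 13-hydroperoxylinoleic acid followed at 234 nm and compared with NDGA as standard inhibitor. Run at least in triplicate; SD of absorbance under 10% of mean.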

[17] = Percent heme protein dependent lipid peroxidation at (1 mM) upon incubation for 10 min at 37 degree C. in pH 7.4 with arachidonic acid and H2O2; type: functional
Method in brief: (§2)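 Heme 50 μM, arachidonic acid 0.4 mM, test compound and H2O2 0.5 mM incubated together for 10 min at 37 °C in KH2PO4–KOH buffer (50 mM, pH 7.4). Tested at 0.1 and 1 mM. At least triplicate; absorbance SD under 10% of mean.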

[18] = Percent heme protein dependent lipid peroxidation at (0.1 mM) upon incubation for 10 min at 37 degree C. in pH 7.4 with arachidonic acid and H2O2; type: functional; method in brief: as §2
[19] = system: Rattus norvegicus; assay: Percent inhibition of carrageenan 2% (0.1 mL intradermal) induced paw edema at the i.p. dose of 0.01 m mol/kg in fisher 344 rats; n=5; type: functional
Method in brief: (§3)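 Right hind paw edema in Fischer 344 rats (150–200 g) induced by intradermal 0.1 mL 2% carrageenin in water. Rats killed 3.5 h after carrageenin; injected minus uninjected paw weight compared with water-treated controls and expressed as percent inhibition. Mean of two experiments, five animals per group; Student's t-test.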

[20] = system: Rattus norvegicus; assay: Duration of paralysis in rats (injected i.p. with 10 mg/1 mL/g of zoxazolamine) at i.p. dose of 0.001 m mol/kg after 24 days; type: functional
Method in brief: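 Fischer 344 rats, groups of five, given Freund's Adjuvant intradermally at tail base; compound ip 0.001 mmol/kg from day zero every other day for 24 days. On day 24, ≥12 h after last dose, zoxazolamine ip 10 mg/1 mL/g as aqueous Tween 80 suspension; paralysis duration timed. Run in duplicate.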

[21] = molecular target: Prostaglandin G/H synthase 1 (Homo sapiens) (UniProt P23219); details: at 1 mM
Prostaglandin G/H synthase 1 (Homo sapiens), sequence (P23219 whole entry): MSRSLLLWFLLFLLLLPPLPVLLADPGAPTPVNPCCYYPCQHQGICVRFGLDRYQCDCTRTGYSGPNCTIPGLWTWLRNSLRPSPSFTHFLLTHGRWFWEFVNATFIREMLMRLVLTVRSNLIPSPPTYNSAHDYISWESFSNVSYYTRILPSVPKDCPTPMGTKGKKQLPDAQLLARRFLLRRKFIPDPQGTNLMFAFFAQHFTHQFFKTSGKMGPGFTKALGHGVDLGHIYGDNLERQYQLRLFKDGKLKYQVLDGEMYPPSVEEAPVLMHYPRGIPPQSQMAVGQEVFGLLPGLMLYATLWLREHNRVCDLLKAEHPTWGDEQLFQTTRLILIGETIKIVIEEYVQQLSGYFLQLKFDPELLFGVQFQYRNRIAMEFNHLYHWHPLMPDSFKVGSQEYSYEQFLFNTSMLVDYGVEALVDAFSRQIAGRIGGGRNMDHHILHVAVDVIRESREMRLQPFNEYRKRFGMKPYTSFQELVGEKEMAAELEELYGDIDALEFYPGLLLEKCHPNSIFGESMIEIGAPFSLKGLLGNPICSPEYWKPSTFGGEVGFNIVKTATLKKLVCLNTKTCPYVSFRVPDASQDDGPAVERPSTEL

[22] = Percent heme protein dependent lipid peroxidation (0.1 mM) upon incubation for 10 min at 37 degree C. in pH 7.4 with arachidonic acid and H2O2; no action; type: functional; method in brief: as §2
[23] = Percent heme protein dependent lipid peroxidation (1 mM) upon incubation for 10 min at 37 degree C. in pH 7.4 with arachidonic acid and H2O2; no action; type: functional; method in brief: as §2
[24] = Superoxide radical scavenging activity at 1 mM upon incubation for 2 min at RT in pH 7.4 with PMS, NADH and NBT by nitroblue tetrazolium method
[25] = system: Rattus norvegicus; assay: Onset of arthritis measured as arthritic score at p.o. dose of 80 mg/kg in rats injected intradermally with Freund's adjuvant after 24 days; type: functional; details: route oral
[26] = molecular target: T1, Seed linoleate 13S-lipoxygenase-1; assay: Inhibitory concentration against soybean lipoxygenase upon incubation with sodium linoleate (0.1 mM) at RT; no action
[27] = system: Rattus norvegicus; assay: Percent inhibition of carrageenan 2% (0.1 mL intradermal) induced paw edema at the i.p. dose of 0.01 m mol/kg in fisher 344 rats; n=5; no action; type: functional, organism-based; method in brief: as §3

O=c1ccc2ccc(O)c(CN3CCNCC3)c2o1
Arthritic score [1]: 4.8 | Arthritic score [2]: 5.8 | Change of body weight [3]: 18.4% | Scavenging Activity [4]: No action | Arthritic score [5]: 0 | Arthritic score [6]: 0 | Arthritic score [7]: 0 | Arthritic score [8]: 0 | Arthritic score [9]: 0 | Arthritic score [10]: 0 | Arthritic score [11]: 0 | Arthritic score [12]: 1.2 | Arthritic score [13]: 0 | Arthritic score [14]: 3.2 | Arthritic score [15]: 3 | IC50 [16]: 100 µM | Lipid peroxidation [17]: 21.9% | Lipid peroxidation [18]: 19.5% | Inhibition [19]: 77.7% | Paralysis [20]: 292 min | inhibition [21]: 11%

CCCCCN(CCCCC)Cc1c(O)ccc2ccc(=O)oc12
Scavenging Activity [4]: No action | IC50 [16]: 13 µM | Lipid peroxidation [17]: 13.7% | Lipid peroxidation [22]: No action | Inhibition [19]: 46.2%

O=c1ccc2ccc(O)c(CNCc3ccccc3)c2o1
Scavenging Activity [4]: No action | IC50 [16]: 44 µM | Lipid peroxidation [17]: 35.6% | Lipid peroxidation [18]: 19.5% | Inhibition [19]: 47.5%

CN1COc2ccc3ccc(=O)oc3c2C1
IC50 [16]: 42 µM | Lipid peroxidation [23]: No action | Lipid peroxidation [22]: No action | Inhibition [19]: 53.6%

O=c1ccc2ccc(O)c(CNCCc3ccccc3)c2o1
IC50 [16]: 41 µM | Lipid peroxidation [17]: 5.5% | Lipid peroxidation [18]: 18.2% | Scavenging Activity [24]: 22.2% | Inhibition [19]: 31.2%

O=c1ccc2ccc(O)c(CN3CCOCC3)c2o1
Arthritic score [1]: 4.25 | Arthritic score [2]: 3.5 | Change of body weight [3]: 7% | Arthritic score [5]: 0 | Arthritic score [6]: 0 | Arthritic score [7]: 0 | Arthritic score [8]: 0 | Arthritic score [9]: 0 | Arthritic score [10]: 0 | Arthritic score [11]: 0 | Arthritic score [12]: 1.2 | Arthritic score [13]: 1.25 | Arthritic score [14]: 2.5 | Arthritic score [15]: 3.25 | IC50 [16]: > 1000 µM | Lipid peroxidation [17]: 19.9% | Lipid peroxidation [18]: 19.5% | Scavenging Activity [24]: 58.3% | Inhibition [19]: 75.7% | Paralysis [20]: 212 min | inhibition [21]: 32%

CCCCCNCc1c(O)ccc2ccc(=O)oc12
Scavenging Activity [4]: No action | IC50 [16]: 59 µM | Lipid peroxidation [17]: 5.7% | Lipid peroxidation [18]: 8.6% | Inhibition [19]: 52.7%

CCCCC1C(=O)N(c2ccccc2)N(c2ccccc2)C1=O [PHENYLBUTAZONE]
Arthritic score [25]: 9

O=c1ccc2ccc(O)c(CN3CCCCC3)c2o1
Scavenging Activity [4]: No action | IC50 [16]: 37 µM | Lipid peroxidation [17]: 7.6% | Lipid peroxidation [22]: No action | Inhibition [19]: 47.4%

O=c1ccc2ccccc2o1 [COUMARIN]
Lipid peroxidation [17]: 19.2% | Lipid peroxidation [18]: 9.1% | Scavenging Activity [24]: 88.9% | Inhibition [19]: 30.2%

O=C(O)/C=C/c1ccc(O)c(O)c1
Lipid peroxidation [17]: 5.5% | Lipid peroxidation [22]: inactive | Scavenging Activity [24]: 86.1%

NCCCNCc1c(O)ccc2ccc(=O)oc12
IC50 [16]: > 1000 µM | Lipid peroxidation [23]: No action | Lipid peroxidation [22]: No action | Scavenging Activity [24]: 50% | Inhibition [19]: 53.4%

NCCNCc1c(O)ccc2ccc(=O)oc12
Scavenging Activity [4]: No action | IC50 [16]: > 1000 µM | Lipid peroxidation [17]: 22.1% | Lipid peroxidation [22]: No action | Inhibition [19]: 56%

CC(=O)CC(c1ccccc1)c1c(O)c2ccccc2oc1=O (stereo not drawn) [WARFARIN]
IC50 [26]: No Action | Lipid peroxidation [23]: No action | Lipid peroxidation [22]: No action | Scavenging Activity [24]: 25% | Inhibition [19]: 41%

CCNCc1c(O)ccc2ccc(=O)oc12
Scavenging Activity [4]: No action | IC50 [16]: 52 µM | Lipid peroxidation [17]: 5.5% | Lipid peroxidation [22]: No action | Inhibition [19]: 53.6%

COc1ccc2c(c1)c(CC(=O)O)c(C)n2C(=O)c1ccc(Cl)cc1 [INDOMETHACIN]
Inhibition [19]: 47%

O=c1ccc2ccc(O)cc2o1 [UMBELLIFERONE]
Arthritic score [1]: 5.2 | Arthritic score [2]: 4 | Change of body weight [3]: 18.6% | Arthritic score [5]: 0 | Arthritic score [6]: 0 | Arthritic score [7]: 0 | Arthritic score [8]: 0 | Arthritic score [9]: 0 | Arthritic score [10]: 0 | Arthritic score [11]: 0 | Arthritic score [12]: 1.2 | Arthritic score [13]: 1.2 | Arthritic score [14]: 1.8 | Arthritic score [15]: 2.6 | IC50 [16]: 43 µM | Lipid peroxidation [17]: 26.1% | Lipid peroxidation [18]: 14.6% | Scavenging Activity [24]: 80.6% | Paralysis [20]: 232.5 min | inhibition [27]: No Action

CC(C)CNCc1c(O)ccc2ccc(=O)oc12
IC50 [16]: 47 µM | Lipid peroxidation [23]: No action | Lipid peroxidation [22]: No action | Scavenging Activity [24]: 33.3% | Inhibition [19]: 55.4%

CC(Cc1ccc(O)c(O)c1)C(C)Cc1ccc(O)c(O)c1 (stereo not drawn)
Scavenging Activity [4]: inactive | Lipid peroxidation [17]: 26.1% | Lipid peroxidation [18]: inactive
